A selection: hits, their analogues and other compounds. The true share with any hit is near 4.1%.
MC4R antag cAMP = antagonists of human melanocortin 4 receptor (MC4R). 360,000 compounds, 0.48% hits. P32245. MC4R-expressing cells, MTII-stimulated cAMP, LANCE TR-FRET. inhibition, % at 6.5 µM;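 active = inhibition above its plate's cutoff, the mean of tested wells on that plate plus 3 SD, cut at about 29% in these data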;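 note: 0% = Melanotan II alone and 100% = Melanotan II plus saturating MCL0020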
Target sequence (P32245 whole entry, looked up): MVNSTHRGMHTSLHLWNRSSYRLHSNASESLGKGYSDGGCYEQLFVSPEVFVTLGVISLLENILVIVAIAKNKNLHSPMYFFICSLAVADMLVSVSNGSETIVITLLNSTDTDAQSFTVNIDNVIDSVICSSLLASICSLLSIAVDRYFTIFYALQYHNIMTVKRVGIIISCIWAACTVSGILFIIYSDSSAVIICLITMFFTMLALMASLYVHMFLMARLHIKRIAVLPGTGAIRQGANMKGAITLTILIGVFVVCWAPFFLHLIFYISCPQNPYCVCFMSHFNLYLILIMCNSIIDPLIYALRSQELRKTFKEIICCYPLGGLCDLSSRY
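Assay system: U2OS-MC4R stable cell line; Also added: Melanotan II; Technique: Eu-cAMP/anti-cAMP TR-FRET, emission 671 nm; Times: 30-min compound, 1-h challenge, 1-h detection, room temperature.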
MPTP block = permeability transition pore inhibition; isolated mouse mitochondria, Ca2+ swelling absorbance, 30 min; inhibition, % at 10 µM; 360,000 compounds, 1.4% hits;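 active = inhibition of 50% or more, scaled per plate between neutral and stimulator controls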;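 note: 0% = DMSO wells given calcium and 100% = 1 mM EGTA wells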
ATG4B inhibitor = ATG4B (human) cysteine protease inhibition | 340,000 compounds, 0.51% hits | ATG4B cleavage of LC3-PLA2, NBD-HPC fluorescence, 1 h | AID 504462 | inhibition, % at 8.33 µM; in the data active = inhibition above about 40%
SMARCA2 activ = SMARCA2 function activation, primary screen; MG213 cells, MMTV-luciferase reporter, dexamethasone, overnight; activation, % at 9.1 µM; 370,000 compounds, 1% hits; AID 652017; in the data active = activation above about 7.8%;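 note: 0% = vehicle wells and 100% = reference activator wells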
MC4R ag barr = human MC4R agonism via beta-arrestin | P32245 | activation, % at 8.9 µM | U2OS MC4R beta-arrestin complementation, luminescence; percent of melanotan II response, DMSO zero | 360,000 compounds, 0.98% hits | AID 540308;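 active = activation above a per-plate cutoff, the mean activation of sample wells on that plate plus 3 SD, cut at about 8% in these data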
MPTP counter = mitochondrial membrane potential, counter-screen; inhibition, % at 10 µM; isolated mitochondria, Rhodamine 123 fluorescence; AID 624504; shares compounds with MPTP block; 5,000 compounds, 78% hits; in the data active = inhibition above about 22%;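 note: 0% = DMSO vehicle and 100% = positive control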
MPTP abs DR = dose response confirmation of mitochondrial permeability transition pore inhibitors; IC50, µM; shares compounds with MPTP block; 780 compounds, 58% hits; isolated mitochondria swelling, absorbance; in the data active = IC50 below about 20 µM
MPTP counter DR = MPTP inhibitor counter-screen activity, dose response; shares compounds with MPTP block; isolated mitochondria counterscreen, fluorescence read-out; IC50, µM; 780 compounds, 49% hits; AID 651564; in the data active = IC50 below about 80 µM
Active calls of the source: *; i = inactive; x = not tested or not shown.

SMILES	MC4R antag cAMP	MPTP block	ATG4B inhibitor	SMARCA2 activ	MC4R ag barr	MPTP counter	others
Cc1ccc2cc(CN(CCN(C)C)C(=O)Nc3ccc(Cl)cc3)c(=O)[nH]c2c1	7	92*	2	0	0	100*
C=CCOC(=O)C1=C(C)NC(SCC(=O)Nc2nccs2)=C(C#N)C1c1cccs1 (centres undefined)	4	-1	-6	-3	2	x
O=C(CN1CCCc2ccccc21)N/N=C/c1c(O)ccc2ccccc12	-2	95*	-8	-3	0	89*
COc1ccccc1C(=O)N1CCC(Oc2cccnc2)CC1	x	x	x	1	x	x
COc1ccccc1N1CCN(C(=O)c2ccc3c(c2)nc(C)n3-c2cc(OC)c(OC)c(OC)c2)CC1	x	x	x	-6	x	x
O=c1c(Br)c(Br)cnn1-c1ccccc1	24	0	-6	-10	3	x
CC(=O)c1c(C)[nH]c(C(=O)OCC(=O)Nc2cccc(S(=O)(=O)N3CCCC3)c2)c1C	11	62*	-30	-5	-1	61*
Cc1cc(O)cc(=O)n1-c1cccc(C(F)(F)F)c1	x	x	x	-4	x	x
CC(=O)c1ccc(Nc2nc3ccccc3nc2NS(=O)(=O)c2cccs2)cc1	7	83*	-7	0	-1	32*
O=C(NNC(=O)c1cccnc1)Nc1ccc([N+](=O)[O-])cc1	-8	102*	4	-2	-3	102*
Cc1occc1-c1nnc(SCC(=O)NCc2ccco2)n1CC(C)C	5	63*	-8	-3	-3	6	MPTP abs DR=i;MPTP counter DR=>80
COC(=O)[C@]12C[C@H](CC(=O)NCCCCc3ccccc3)C(=O)N(Cc3ccco3)C1=C[C@H](C(C)(C)C)O[C@@H]2C	x	x	x	-5	x	x
N#CC(C#N)=NNc1ccc(S(=O)(=O)N2CCCCC2)cc1	22	89*	-8	-7	-1	91*
O=C(Cc1nnc(NC(=O)Nc2ccccc2)s1)Nc1ccccc1	11	4	1	-3	4	x
O=C(Nc1nc2ccc(F)cc2s1)C1CCN(S(=O)(=O)c2cc([N+](=O)[O-])ccc2Cl)CC1	13	96*	11	-4	0	84*
Cc1ccccc1-c1nsc(SCC(=O)Nc2ccc3c(c2)OCO3)n1	19	84*	10	2	4	66*
COc1ccc(C(=O)C2(C(=O)NCCO)CC(c3ccccn3)=NO2)cc1 (centres undefined)	x	x	x	4	x	x
CC(=NNC(=S)Nc1cccc(C)c1)c1ccccn1	12	52*	-8	-1	-1	62*
CC1Sc2ccc(C(=O)O)cc2NC1=O (centres undefined)	0	0	4	2	0	x
COc1cc(/C=C(\CC(=O)O)c2nc3ccccc3s2)ccc1OCC(=O)Nc1ccccc1F	-3	1	-10	7	-1	x
Cc1ccc(OCCCCn2ccnc2C)c(C)c1	10	61*	-11	-2	-2	27*
CC(C)c1[nH]nc2c1C(c1cccc(C(F)(F)F)c1)NC2=O (centres undefined)	x	x	x	-3	x	x
Cn1nc(C(F)(F)F)c(-c2ccc(Br)cc2)c1NC(=O)Nc1ccc(F)cc1F	10	76*	4	-3	3	84*
COc1cc(CNCCc2c[nH]c3ccccc23)ccc1OCc1ccc(F)cc1	-2	70*	-7	-2	9.2*	-25
CC(C)(C)OC(=O)NCc1cc2c(cc1/C=C/S(=O)(=O)NC1CCCC1)OCO2	x	x	x	0	x	x
SMILES	MC4R antag cAMP	MPTP block	ATG4B inhibitor	SMARCA2 activ	MC4R ag barr	MPTP counter	others
Cc1ccc(-n2c(O)c(/C=N/Nc3ccc(S(=O)(=O)N4CCOCC4)cc3[N+](=O)[O-])c3ccccc3c2=O)c(C)c1	2	110*	17	-6	-6	40*
N#CCCCc1cn(-c2cccc(-c3noc4c3C(=O)N(CC(=O)N3CCOCC3)CC4)c2)nn1	x	x	x	0	x	x
O=C(OC12CCCN(C1)/C(=C/c1cccc(Cl)c1)C2)C1CCCC1 (centres undefined)	x	x	x	-3	x	x
CCN(CC)S(=O)(=O)c1ccc(NC(=O)c2cccs2)cc1	-2	-1	2	2	-1	x
CCOc1ccc(-n2c(SCC(=O)c3ccccc3Cl)nnc2-c2ccncc2)cc1	x	x	x	-2	x	x
COc1cc(NC(=O)CSc2ncnc3c2cnn3Cc2ccccc2)cc(OC)c1	1	54*	-10	-5	1	28*
